The list is not random: actives were taken first. Their share in the collection is about 4%.
hERG rescue – hERG rescue from dofetilide block, primary screen, cell-based, CHO-hERG, FluxOR thallium flux, dofetilide IC70. Voltage-gated inwardly rectifying potassium channel KCNH2 (Homo sapiens), Q12809. dofetilide IC70 present. activation (rescue from dofetilide block), less the hit threshold, % at 10 µM. actives 0.51% (n = 310,000). AID 1511, 2009;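 active means activation above the mean of controls blocked by dofetilide plus 5 SD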;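 further: thallium influx through hERG after potassium depolarization seen as dye fluorescence rise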
KCNQ1 pot – potentiators or activators of KCNQ1 channel, primary screen, cell-based, thallium flux, high-throughput. B-score at 10 µM. actives 0.35% (n = 310,000). CHO-K1 KCNQ1, thallium flux FluxOR fluorescence; stronger effect = higher value. AID 2648, 2010;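 active means fluorescence ratio B-score, a plate-corrected score, at least three library SD, with initial intensity B-score within 5 SD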
Target sequence (P51787 whole entry, looked up): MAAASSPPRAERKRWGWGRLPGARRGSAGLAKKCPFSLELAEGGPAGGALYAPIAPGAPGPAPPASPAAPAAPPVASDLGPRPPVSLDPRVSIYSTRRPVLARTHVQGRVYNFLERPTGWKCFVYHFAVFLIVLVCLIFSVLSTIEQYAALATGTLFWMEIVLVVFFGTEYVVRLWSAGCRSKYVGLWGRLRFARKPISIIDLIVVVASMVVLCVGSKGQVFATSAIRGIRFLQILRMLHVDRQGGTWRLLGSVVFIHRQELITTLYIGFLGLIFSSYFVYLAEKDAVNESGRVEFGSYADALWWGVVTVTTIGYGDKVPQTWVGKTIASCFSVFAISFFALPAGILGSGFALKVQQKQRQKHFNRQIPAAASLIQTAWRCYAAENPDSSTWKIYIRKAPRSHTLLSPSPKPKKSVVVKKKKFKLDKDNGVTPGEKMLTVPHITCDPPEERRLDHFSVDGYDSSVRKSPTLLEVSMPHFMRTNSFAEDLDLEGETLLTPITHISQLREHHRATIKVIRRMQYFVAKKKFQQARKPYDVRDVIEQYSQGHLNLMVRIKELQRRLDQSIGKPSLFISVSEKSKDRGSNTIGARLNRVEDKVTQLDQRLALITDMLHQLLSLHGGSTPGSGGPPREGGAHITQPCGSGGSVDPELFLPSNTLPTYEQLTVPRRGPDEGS
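System: CHO-K1 cells stably expressing KCNQ1 / Medium: assay buffer for compound exposure, DMSO matched across wells / Reagent: thallium- and potassium-containing depolarizing buffer / Compound: one concentration, matched DMSO / Incubation: 20 min compound pretreatment at room temperature / Measured by: kinetic FluxOR fluorescence, 10 s baseline plus 110 s post-stimulus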
KCNQ1 block – inhibitors of human KCNQ1 channel, primary screen, cell-based, thallium flux, high-throughput | actives 1.3% (n = 310,000) | Potassium voltage-gated channel subfamily KQT member 1 (Homo sapiens), P51787 | CHO-K1 KCNQ1, FluxOR thallium flux fluorescence; stronger effect = higher value | B-score at 10 µM;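 active means compounds whose thallium flux B-score, printed positive for inhibition, exceeds three library SD while starting fluorescence stays within three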;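 further: channel opened by potassium depolarization with thallium stimulus after 20 min compound exposure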
KCNK3 block – human KCNK3 channel inhibitors, primary screen, CHO cells, FluxOR thallium flux, B-score; Potassium channel subfamily K member 3 (Homo sapiens), O14649; AID 602410, 2012; actives 0.84% (n = 340,000); B-score at 10 µM; FluxOR fluorescence; stronger effect = lower value;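 active means B-score under library mean minus 4 SD, starting fluorescence ratio at most library mean plus 5 SD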;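 further: more negative B-score means stronger inhibition of thallium flux through KCNK3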
KCNK9 inh – KCNK9 potassium channel inhibitors, primary screen, HEK293 cells, thallium flux. B-score at 10 µM. Potassium channel subfamily K member 9 (Homo sapiens), Q9NPC2. AID 488922, 2010. FluxOR thallium flux fluorescence; stronger effect = lower value. actives 1.2% (n = 310,000);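 active means ratio B-score over 3 SD below the library mean, with starting fluorescence within 5 SD of its mean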;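 further: negative B-score means less thallium flux so channel inhibition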
PHOSPHO1 block – PubChem AID 1565 | inhibition, % at 13.3 µM | Phosphoethanolamine/phosphocholine phosphatase (Homo sapiens), Q8TCT1 | actives 1.1% (n = 290,000) | recombinant PHOSPHO1, absorbance phosphatase assay; in the data active means inhibition above about 60%
KCNK9 inh conf – KCNK9 potassium channel inhibitors, confirmation, HEK293 cells, thallium flux, duplicate; shares compounds with KCNK9 inh; FluxOR thallium flux fluorescence; inhibition, % at 10 µM; actives 43% (n = 4,900); AID 492992, 2010;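 active means thallium signal inhibited by more than 5 SD of the compound-free buffer control wells, on both duplicate plates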;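 further: 0% = assay buffer control wells without compound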
Kir21 sel – mouse Kir2.1 channel inhibition, confirmation, selectivity assay for KCNK9 modulator project, cell-based, HEK293, thallium flux | shares compounds with KCNK9 inh | inhibition, % at 10 µM | Kir2.1 cells, FluxOR thallium flux fluorescence | actives 4% (n = 4,900) | AID 492993, 2010;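 active means thallium signal drop more than 5 SD beyond the mean of the no-compound control wells, seen in both duplicate plates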;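 further: signal is fluorescence rise after thallium addition divided by baseline fluorescence; plate controls were assay buffer only for no effect and full block by chlorpromazine control for full effect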
KCNK9 uninduced – thallium flux in non-induced HEK293 cells, confirmation, counter-screen for KCNK9 inhibitor project, cell-based, second counter screen, non-induced KCNK9-HEK293; shares compounds with KCNK9 inh; FluxOR thallium flux; inhibition, % at 10 µM; actives 40% (n = 4,900);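 active means thallium signal drop beyond 5 SD of the untreated control mean, on both duplicate plates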;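 further: plate controls were buffer only IC0 wells for no effect and SID17386958 at its maximal inhibitory level for full effect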
* hit, by the source's call; i = inactive; nt = no result given.

SMILES	hERG rescue	KCNQ1 pot	KCNQ1 block	KCNK3 block	KCNK9 inh	PHOSPHO1 block	KCNK9 inh conf	Kir21 sel	KCNK9 uninduced
CCOC(=O)N/N=C/c1c(C)c(C(=O)c2ccc(F)cc2)n2ccccc12	-11.8	i	i	i	-11.4*	8.5	i	i	i
C#CCN(C(=O)c1cc(COc2ccc(C)c(C)c2)on1)C1CCCCC1	-12.6	i	6*	i	i	41.4	i	i	i
CCOC(=O)c1cc2c(ccn2C)n1Cc1ccc(C#N)cc1	-12.4	i	i	i	-8.33*	17.9	37.0%*	i	30.5%*
CC(C)c1nc(N2CCN(C(=O)c3ccco3)CC2)c(C#N)c2c1COC(C)(C)C2	-21.5	i	i	i	i	41.6	nt	nt	nt
Cc1ccc(C2=NOC(C)(c3nnc(-c4ccccc4)o3)C2)cc1 (configuration not stated)	-16.8	i	i	i	i	nt	nt	nt	nt
Nc1c(Cl)cc(-c2[nH]c3cc(C(=O)NCCO)ccc3c(=O)c2O)cc1Cl	-14.6	i	i	i	i	-18.6	nt	nt	nt
COC(=O)C(NS(=O)(=O)c1ccc(C)cc1)c1ccccc1 (configuration not stated)	-9.1	i	i	i	i	4.4	nt	nt	nt
Cc1ccc(SCC(=O)N(Cc2nc(-c3ccccc3)no2)C(C)C)cc1	-8.8	i	i	i	i	-33.6	i	i	27.5%*
Cc1ccc(-c2nn(-c3cc(Cl)ccc3[N+](=O)[O-])c(=O)c3ccccc23)cc1C	-9.1	i	i	i	i	45.0	i	i	i
CSc1nc(N2CCOCC2)c2c3c(sc2n1)CCCC3	-4.5	i	i	i	i	32.2	nt	nt	nt
CCn1ccc(=N)cc1	-6.6	i	i	i	i	25.3	nt	nt	nt
COc1ccc(C#Cc2ccc3c(=O)c4ccccc4n(C)c3c2)cc1	-15.0	i	i	i	i	4.0	i	i	i
COc1cnc(SCc2ccc(Cl)cc2Cl)nc1Cl	-6.0	i	i	i	i	20.9	i	i	29.5%*
Cn1c(=O)c2c(nc(OCc3ccc4c(c3)OCO4)n2Cc2ccccc2Cl)n(C)c1=O	-6.2	i	i	i	i	27.4	nt	nt	nt
CN(C(=O)COc1ccc(Cl)cc1Cl)c1nnc(C23CC4CC(CC(C4)C2)C3)s1	-7.3	i	i	i	i	-28.3	i	i	i
c1ccc(SCCc2ccncc2)cc1	-7.3	i	i	i	i	44.8	nt	nt	nt
CC(C)c1cc(=O)n2[nH]c(SCc3ccc(Cl)cc3)nc2n1	-4.5	i	i	i	i	54.5	nt	nt	nt
COc1ccc(C(=O)C2CCCN(C(=O)c3ccc4cc[nH]c4c3)C2)c(C)c1 (configuration not stated)	-20.6	i	i	i	i	32.2	i	i	i
CCOc1ccc2nc(NC(=O)c3ccc(OCC4CCCO4)cc3)sc2c1 (configuration not stated)	-4.5	i	i	i	i	-6.2	nt	nt	nt
COc1cccc(NC(=O)Nc2cc(C)ccc2F)c1	-10.4	i	i	i	i	13.4	nt	nt	nt
CCCC[C@H]1COCCS(=O)(=O)N1Cc1ccc(Br)cc1	-6.5	i	i	i	-8.32*	4.0	37.0%*	i	42.5%*
O=C(O)c1cccc(CSc2nc(-c3ccccc3)cc(C(F)(F)F)n2)c1	-17.5	i	i	i	i	2.6	nt	nt	nt
CN(CC(=O)Nc1ccc(F)c(F)c1F)C(=O)C1CCCO1 (configuration not stated)	-6.5	i	i	i	i	nt	nt	nt	nt
c1cncc(CNc2nc(-c3cccnc3)nc3ccccc23)c1	-13.9	i	i	i	i	6.5	nt	nt	nt
COc1cc(C(=O)N[C@H](C(=O)NC2CCCCCC2)C(C)C)cc(OC)c1OC	-11.3	i	i	i	i	-5.3	nt	nt	nt
SMILES	hERG rescue	KCNQ1 pot	KCNQ1 block	KCNK3 block	KCNK9 inh	PHOSPHO1 block	KCNK9 inh conf	Kir21 sel	KCNK9 uninduced
CCc1nc2ccccc2c(C(=O)OCC(=O)Nc2ccc(NC(C)=O)cc2)c1C	nt	nt	nt	i	nt	nt	nt	nt	nt
COCCn1cnnc1SCC(=O)Nc1cc(OC)c([N+](=O)[O-])cc1C	-8.2	i	i	i	i	8.6	nt	nt	nt
c1ccc2c(c1)OCC(c1csc3ncnc(N4CCCCC4)c13)O2 (configuration not stated)	-7.7	i	i	i	-13.2*	-3.2	44.5%*	i	32.5%*
O=C(NCc1ccccc1)[C@]1(C(F)(F)F)C[C@H](CCc2ccccc2)CCCO1	-7.7	i	i	i	i	nt	i	i	i
CCOc1cc(/C=N\n2nnnc2N)ccc1O	-2.3	i	i	i	i	23.9	nt	nt	nt
Cc1ccc(C)c(N2CCN(C(=O)c3cc4c(C)nc5ccccc5c4o3)CC2)c1	-3.6	i	i	i	-8.79*	11.9	35.0%*	i	i
Cc1nc(N2CCC(C)CC2)c2nnn(Cc3ccccc3)c2n1	-5.2	i	i	i	i	-13.3	i	i	i
